Numbering of substitutions follows the chain as printed.
Legend:
Details in all cases: stereoisomer not certain
Or10j5 (Mus musculus) = target: T1, Or10j5 (Mus musculus) (UniProt Q62007)
T1 sequence (whole entry): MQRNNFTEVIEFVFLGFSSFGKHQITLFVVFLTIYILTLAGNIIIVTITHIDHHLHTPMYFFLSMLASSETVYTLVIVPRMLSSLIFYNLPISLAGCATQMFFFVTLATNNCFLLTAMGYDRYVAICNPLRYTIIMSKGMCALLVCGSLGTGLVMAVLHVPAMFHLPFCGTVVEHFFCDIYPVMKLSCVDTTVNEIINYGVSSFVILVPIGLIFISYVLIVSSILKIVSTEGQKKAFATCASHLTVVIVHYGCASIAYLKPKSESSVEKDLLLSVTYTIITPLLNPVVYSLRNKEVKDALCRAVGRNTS
Summary of the method: (§1)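 Transient luciferase assays in mammalian cell lines were common, though methods varied by source. The values come from published papers and their supplementary material, with extra details from the original authors when needed. Responsive refers to a measured signal the original authors judged statistically different from baseline, and non-responsive (inactive) to the remainder.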

Or1m1 (Mus musculus) = target: T2, Or1m1 (Mus musculus) (UniProt Q8VFM9)
T2 sequence (whole entry): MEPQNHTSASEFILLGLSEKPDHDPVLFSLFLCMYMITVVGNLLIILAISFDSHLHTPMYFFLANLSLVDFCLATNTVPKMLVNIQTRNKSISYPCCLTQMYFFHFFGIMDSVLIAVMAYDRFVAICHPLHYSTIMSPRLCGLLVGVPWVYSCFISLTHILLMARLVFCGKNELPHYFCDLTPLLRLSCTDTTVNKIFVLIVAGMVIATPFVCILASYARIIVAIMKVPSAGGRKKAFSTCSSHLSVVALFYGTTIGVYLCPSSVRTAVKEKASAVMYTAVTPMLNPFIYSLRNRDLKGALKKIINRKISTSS
Summary of the method: as §1

Or2c1 (Mus musculus) = target: T3, Or2c1 (Mus musculus) (UniProt P23275)
T3 sequence (whole entry): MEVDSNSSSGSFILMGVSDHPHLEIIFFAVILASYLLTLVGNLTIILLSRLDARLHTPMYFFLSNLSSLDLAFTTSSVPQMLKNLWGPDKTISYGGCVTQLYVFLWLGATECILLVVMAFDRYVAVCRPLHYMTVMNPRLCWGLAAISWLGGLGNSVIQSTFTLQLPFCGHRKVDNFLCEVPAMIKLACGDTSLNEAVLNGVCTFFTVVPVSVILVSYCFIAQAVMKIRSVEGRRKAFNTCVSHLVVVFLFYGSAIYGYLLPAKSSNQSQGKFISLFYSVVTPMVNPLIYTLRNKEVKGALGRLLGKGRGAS
Summary of the method: as §1

Or5ar1 (Mus musculus) = target: T4, Or5ar1 (Mus musculus) (UniProt Q8VGS3)
T4 sequence (whole entry): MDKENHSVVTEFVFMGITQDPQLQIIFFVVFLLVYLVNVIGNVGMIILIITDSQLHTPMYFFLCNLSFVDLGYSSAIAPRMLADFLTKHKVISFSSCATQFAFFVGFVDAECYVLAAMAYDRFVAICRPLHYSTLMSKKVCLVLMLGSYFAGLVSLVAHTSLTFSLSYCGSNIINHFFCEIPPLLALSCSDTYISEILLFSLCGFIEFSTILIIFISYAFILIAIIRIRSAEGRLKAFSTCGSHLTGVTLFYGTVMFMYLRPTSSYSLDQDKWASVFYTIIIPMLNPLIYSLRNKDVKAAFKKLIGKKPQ
Summary of the method: as §1

OR9A4 (Homo sapiens) = target: T5, OR9A4 (Homo sapiens) (UniProt Q8NGU2)
T5 sequence (whole entry): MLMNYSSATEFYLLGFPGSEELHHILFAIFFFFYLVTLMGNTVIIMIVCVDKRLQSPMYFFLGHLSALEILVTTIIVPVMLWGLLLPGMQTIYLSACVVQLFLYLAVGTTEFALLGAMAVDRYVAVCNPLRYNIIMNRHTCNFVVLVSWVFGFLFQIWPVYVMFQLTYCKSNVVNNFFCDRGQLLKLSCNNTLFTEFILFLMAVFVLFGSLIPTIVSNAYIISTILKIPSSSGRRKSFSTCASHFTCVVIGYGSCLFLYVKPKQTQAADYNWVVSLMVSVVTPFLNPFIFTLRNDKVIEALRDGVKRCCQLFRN
Summary of the method: as §1

OR9G1 (Homo sapiens) = target: T6, OR9G1 (Homo sapiens) (UniProt Q8NH87)
T6 sequence (whole entry): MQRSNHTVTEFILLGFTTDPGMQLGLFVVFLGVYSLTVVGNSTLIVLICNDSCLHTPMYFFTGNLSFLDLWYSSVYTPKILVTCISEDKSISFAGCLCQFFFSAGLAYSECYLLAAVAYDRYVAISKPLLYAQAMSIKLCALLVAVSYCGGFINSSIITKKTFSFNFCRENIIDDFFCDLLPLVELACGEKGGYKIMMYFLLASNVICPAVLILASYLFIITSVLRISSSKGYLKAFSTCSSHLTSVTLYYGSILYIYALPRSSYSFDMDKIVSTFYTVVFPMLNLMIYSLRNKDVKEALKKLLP
Summary of the method: as §1

OR9G4 (Homo sapiens) = target: T7, OR9G4 (Homo sapiens) (UniProt Q8NGQ1)
T7 sequence (whole entry): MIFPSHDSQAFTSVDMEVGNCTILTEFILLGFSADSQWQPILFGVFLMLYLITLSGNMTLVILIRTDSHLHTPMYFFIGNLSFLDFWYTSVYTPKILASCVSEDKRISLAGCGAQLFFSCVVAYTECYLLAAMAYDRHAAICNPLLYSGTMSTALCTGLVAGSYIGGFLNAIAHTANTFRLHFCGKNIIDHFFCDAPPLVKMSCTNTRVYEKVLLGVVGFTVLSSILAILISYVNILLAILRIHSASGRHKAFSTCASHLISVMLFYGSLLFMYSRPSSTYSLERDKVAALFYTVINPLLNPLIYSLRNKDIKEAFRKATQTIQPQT
Summary of the method: as §1

OR9G4 H6Y N206D V222A = system: T8, OR9G4 H6Y N206D V222A
T8 sequence (whole entry): T7 sequence (whole entry) with H6Y, N206D, V222A
Summary of the method: as §1

OR9G4 N206D V222A = system: T9, OR9G4 N206D V222A
T9 sequence (whole entry): T7 sequence (whole entry) with N206D, V222A
Summary of the method: as §1

OR9G9 = system: T10, OR9G9
T10 sequence (whole entry): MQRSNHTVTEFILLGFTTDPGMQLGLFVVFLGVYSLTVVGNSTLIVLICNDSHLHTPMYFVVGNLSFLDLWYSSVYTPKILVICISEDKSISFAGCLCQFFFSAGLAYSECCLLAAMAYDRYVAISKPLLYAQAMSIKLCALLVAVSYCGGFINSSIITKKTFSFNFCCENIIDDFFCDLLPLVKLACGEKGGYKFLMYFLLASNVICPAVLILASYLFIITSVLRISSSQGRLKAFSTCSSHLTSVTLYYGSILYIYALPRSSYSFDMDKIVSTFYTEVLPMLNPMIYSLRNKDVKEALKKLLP
Summary of the method: as §1

OR9I1 (Homo sapiens) = target: T11, OR9I1 (Homo sapiens) (UniProt Q8NGQ6)
T11 sequence (whole entry): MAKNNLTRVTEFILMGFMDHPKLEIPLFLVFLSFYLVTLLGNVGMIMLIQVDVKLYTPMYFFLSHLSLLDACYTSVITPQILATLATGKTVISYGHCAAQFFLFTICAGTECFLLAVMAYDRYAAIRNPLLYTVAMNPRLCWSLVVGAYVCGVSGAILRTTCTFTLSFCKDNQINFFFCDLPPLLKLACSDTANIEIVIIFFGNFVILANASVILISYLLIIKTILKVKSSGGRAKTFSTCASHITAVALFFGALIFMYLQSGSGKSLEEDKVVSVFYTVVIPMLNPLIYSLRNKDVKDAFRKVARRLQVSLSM
Summary of the method: as §1

OR9K2 (Homo sapiens) = target: T12, OR9K2 (Homo sapiens) (UniProt Q8NGE7)
T12 sequence (whole entry): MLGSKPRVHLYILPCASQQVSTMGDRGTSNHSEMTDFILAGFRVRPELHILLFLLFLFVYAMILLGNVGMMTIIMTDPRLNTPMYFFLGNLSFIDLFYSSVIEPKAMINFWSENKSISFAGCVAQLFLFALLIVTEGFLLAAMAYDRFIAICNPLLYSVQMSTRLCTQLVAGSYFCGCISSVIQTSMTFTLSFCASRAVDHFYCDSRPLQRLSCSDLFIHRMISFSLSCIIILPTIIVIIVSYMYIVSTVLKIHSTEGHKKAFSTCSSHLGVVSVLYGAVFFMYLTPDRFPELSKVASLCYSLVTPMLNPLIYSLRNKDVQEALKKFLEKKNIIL
Summary of the method: as §1

OR9K2 R207H = system: T13, OR9K2 R207H
T13 sequence (whole entry): T12 sequence (whole entry) with R207H
Summary of the method: as §1

OR9Q1 (Homo sapiens) = target: T14, OR9Q1 (Homo sapiens) (UniProt Q8NGQ5)
T14 sequence (whole entry): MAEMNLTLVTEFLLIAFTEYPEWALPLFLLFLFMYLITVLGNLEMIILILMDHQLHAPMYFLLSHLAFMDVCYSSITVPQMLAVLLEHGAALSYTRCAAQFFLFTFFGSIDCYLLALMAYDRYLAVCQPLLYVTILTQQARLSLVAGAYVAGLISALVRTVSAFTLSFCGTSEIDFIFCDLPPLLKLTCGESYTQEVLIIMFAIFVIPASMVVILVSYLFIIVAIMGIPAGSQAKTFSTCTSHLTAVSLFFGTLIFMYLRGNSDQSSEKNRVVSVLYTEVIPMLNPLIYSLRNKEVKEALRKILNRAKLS
Summary of the method: as §1

OR9Q1 A83T = system: T15, OR9Q1 A83T
T15 sequence (whole entry): T14 sequence (whole entry) with A83T
Summary of the method: as §1

OR9Q2 (Homo sapiens) = target: T16, OR9Q2 (Homo sapiens) (UniProt Q8NGE9)
T16 sequence (whole entry): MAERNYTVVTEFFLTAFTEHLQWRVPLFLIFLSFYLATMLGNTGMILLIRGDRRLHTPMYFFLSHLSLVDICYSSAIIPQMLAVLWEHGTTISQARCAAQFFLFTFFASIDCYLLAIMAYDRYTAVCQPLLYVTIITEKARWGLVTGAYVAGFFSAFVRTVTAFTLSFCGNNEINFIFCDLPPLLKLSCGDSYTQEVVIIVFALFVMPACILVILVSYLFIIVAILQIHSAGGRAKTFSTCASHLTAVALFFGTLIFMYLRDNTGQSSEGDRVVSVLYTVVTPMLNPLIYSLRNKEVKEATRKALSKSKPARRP
Summary of the method: as §1

OR9Q2 C179R = system: T17, OR9Q2 C179R
T17 sequence (whole entry): T16 sequence (whole entry) with C179R
Summary of the method: as §1

OR9G9 (Homo sapiens) = target: T18, OR9G9 (Homo sapiens) (UniProt P0C7N8)
T18 sequence (whole entry): T10 sequence (whole entry) with G193C
Summary of the method: as §1

Or5an6 (Mus musculus) = target: T19, Or5an6 (Mus musculus) (UniProt Q8VFV4)
T19 sequence (whole entry): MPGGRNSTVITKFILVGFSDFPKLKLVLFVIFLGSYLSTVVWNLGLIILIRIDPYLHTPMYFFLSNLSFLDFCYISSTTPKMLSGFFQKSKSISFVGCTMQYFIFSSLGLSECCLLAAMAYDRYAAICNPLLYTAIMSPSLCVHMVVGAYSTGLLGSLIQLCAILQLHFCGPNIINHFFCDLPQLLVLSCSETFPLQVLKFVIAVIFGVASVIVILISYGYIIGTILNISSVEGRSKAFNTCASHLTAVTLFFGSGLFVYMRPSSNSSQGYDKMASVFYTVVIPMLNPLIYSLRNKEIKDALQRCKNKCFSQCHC
Summary of the method: as §1

Measured: odorant receptor agonist call

O=C(O)CCCCCCCCCCCBr
inactive: Or10j5 (Mus musculus)

CCCCCCCO
inactive: Or10j5 (Mus musculus) | Or1m1 (Mus musculus) | Or2c1 (Mus musculus) | Or5ar1 (Mus musculus)

CCCCC=O
inactive: Or10j5 (Mus musculus) | Or1m1 (Mus musculus) | Or5ar1 (Mus musculus)

CCCCCCCCCCCC=O
inactive: Or10j5 (Mus musculus)

O=C(O)CCCCCCCCCBr
inactive: Or10j5 (Mus musculus)

O=C(O)CCCCBr
inactive: Or10j5 (Mus musculus)

CCCCCCCCCCC(=O)O
inactive: Or10j5 (Mus musculus)

CCC1OC(C)=C(O)C1=O (stereo unspecified)
inactive: OR9A4 (Homo sapiens) | OR9G1 (Homo sapiens) | OR9G4 (Homo sapiens) | OR9G4 H6Y N206D V222A | OR9G4 N206D V222A | OR9G9 | OR9I1 (Homo sapiens) | OR9K2 (Homo sapiens) | OR9K2 R207H | OR9Q1 (Homo sapiens) | OR9Q1 A83T | OR9Q2 (Homo sapiens) | OR9Q2 C179R

CCC1OC(=O)C(O)=C1C (stereo unspecified)
inactive: OR9A4 (Homo sapiens) | OR9G1 (Homo sapiens) | OR9G4 (Homo sapiens) | OR9G4 H6Y N206D V222A | OR9G4 N206D V222A | OR9G9 | OR9I1 (Homo sapiens) | OR9K2 (Homo sapiens) | OR9K2 R207H | OR9Q1 (Homo sapiens) | OR9Q1 A83T | OR9Q2 (Homo sapiens) | OR9Q2 C179R

O=C(O)CCCCCC(=O)O
inactive: Or10j5 (Mus musculus)

O=C([O-])CCCCCCC(=O)[O-].[H+].[H+]
inactive: Or10j5 (Mus musculus) | Or1m1 (Mus musculus) | Or5ar1 (Mus musculus)

CC(=O)c1c(C)c([N+](=O)[O-])c(C(C)(C)C)c([N+](=O)[O-])c1C
active: Or5an6 (Mus musculus)
inactive: OR9A4 (Homo sapiens) | OR9G1 (Homo sapiens) | OR9G4 (Homo sapiens) | OR9G9 (Homo sapiens) | OR9I1 (Homo sapiens) | OR9K2 (Homo sapiens) | OR9Q1 (Homo sapiens) | OR9Q2 (Homo sapiens)

Reference: the M2OR odorant receptor database
